Data on eight compounds can be found in ChEMBL document CHEMBL1641489, “Syntheses, structures and antibiotic activities of LpxC inhibitors based on the diacetylene scaffold” (Bioorg Med Chem, 2011).

Converted amounts (≈) assume the structure as drawn.

For assay [1], the system named is Escherichia coli. The assay is described as follows: Antibacterial activity against Escherichia coli W3110RL replaced with Rhizobium leguminosarum lpxC gene by NCCLS assay. It counts as functional. In short, it runs like this:
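MIC by the NCCLS protocol in LB medium with 5% DMSO. Strain: E. coli with native lpxC replaced by the R. leguminosarum gene.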

In assay [2] the test system is Escherichia coli. The assay is described as follows: Antibacterial activity against Escherichia coli W3110 by NCCLS assay. It counts as functional. In short, it runs like this: (§1)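 Broth microdilution MIC per NCCLS protocol, adapted to 96-well format in LB medium containing 5% DMSO; MIC taken as lowest concentration inhibiting bacterial growth.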
The test system of assay [3] is Escherichia coli. The assay is described as follows: Antibacterial activity against Escherichia coli W3110PA replaced with Pseudomonas aeruginosa lpxC gene by NCCLS assay. It counts as functional. In short, it runs like this: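 MIC by the NCCLS protocol in LB medium with 5% DMSO. Strain: W3110 with chromosomal lpxC swapped for P. aeruginosa lpxC. The swap was made by λ-red recombination in DY330 and moved into W3110 by P1vir transduction, selecting on LB/agar with 15 μg/mL L-161,240 and 10 mM sodium citrate.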

In assay [4] the target is T1, UDP-3-O-acyl-N-acetylglucosamine deacetylase (Escherichia coli K-12, UniProt P0A725).
T1 sequence (P0A725 whole entry): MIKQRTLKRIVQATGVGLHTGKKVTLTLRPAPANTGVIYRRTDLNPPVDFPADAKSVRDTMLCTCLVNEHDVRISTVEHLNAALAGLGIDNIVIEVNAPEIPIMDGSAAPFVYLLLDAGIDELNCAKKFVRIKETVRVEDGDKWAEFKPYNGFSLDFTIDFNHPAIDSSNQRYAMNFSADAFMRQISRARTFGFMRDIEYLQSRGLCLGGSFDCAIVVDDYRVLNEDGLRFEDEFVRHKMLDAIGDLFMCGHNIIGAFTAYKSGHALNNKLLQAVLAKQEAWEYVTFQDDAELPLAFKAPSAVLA
The assay is described as follows: Inhibition of Escherichia coli LpxC.

Assay [5] concerns Pseudomonas aeruginosa. The assay is described as follows: Antibacterial activity against Pseudomonas aeruginosa PAO1 by NCCLS assay. It counts as functional. In short, it runs like this:
as §1

On to `C[C@@H](O)[C@H](NC(=O)c1ccc(C#CC#Cc2ccccc2)cc1)C(=O)NO`, for which the MIC in assay [1] was 6.3 mg/L (≈ 17.4 µM); in assay [2] it was 0.05 mg/L (≈ 0.138 µM); in assay [3] it was 0.7 mg/L (≈ 1.93 µM); in assay [5], 0.7 mg/L (≈ 1.93 µM). Further, the Ki in assay [4] (read-out: Ki) amounted to 0.18 nM; in assay [4] (read-out: Ki(app)), 0.55 nM.
As for `C[C@@H](O)[C@H](NC(=O)c1ccc(C#CC#Cc2ccc(N)cc2)cc1)C(=O)NO`, the MIC amounted to 3.9 mg/L (≈ 10.3 µM) in assay [1], 0.03 mg/L (≈ 0.0795 µM) in assay [2], 0.5 mg/L (≈ 1.32 µM) in assay [3] and 0.5 mg/L (≈ 1.32 µM) in assay [5].
Turning to `C[C@@H](O)[C@H](NC(=O)c1ccc(C#CC#Cc2cccc(N)c2)cc1)C(=O)NO`, the MIC is 6.3 mg/L (≈ 16.7 µM) in assay [1], 0.06 mg/L (≈ 0.159 µM) in assay [2], 1.3 mg/L (≈ 3.44 µM) in assay [3] and 1.3 mg/L (≈ 3.44 µM) in assay [5].
Turning to `C[C@@H](O)[C@H](NC(=O)c1ccc(C#CC#Cc2ccccc2N)cc1)C(=O)NO`, the minimum inhibitory concentration (MIC) is greater than 25 mg/L in assay [1], 0.5 mg/L (≈ 1.32 µM) in assay [2], 8.3 mg/L (≈ 22 µM) in assay [3] and 12.5 mg/L (≈ 33.1 µM) in assay [5].
As to `C[C@H](O)[C@H](NC(=O)c1ccc(C#CC#Cc2ccc(N)cc2)cc1)C(=O)NO`, the MIC in assay [1] was determined as 12.5 mg/L (≈ 33.1 µM); in assay [2], 0.07 mg/L (≈ 0.185 µM); in assay [3] it was 0.8 mg/L (≈ 2.12 µM); in assay [5], 0.9 mg/L (≈ 2.38 µM).
For the compound `C[C@@H](O)[C@@H](NC(=O)c1ccc(C#CC#Cc2ccc(N)cc2)cc1)C(=O)NO`, the minimum inhibitory concentration (MIC) in assay [1] was greater than 25 mg/L; in assay [2] it was 6.3 mg/L (≈ 16.7 µM); in assay [3] it was greater than 25 mg/L; in assay [5] it was greater than 25 mg/L.
In the case of `C[C@H](O)[C@@H](NC(=O)c1ccc(C#CC#Cc2ccc(N)cc2)cc1)C(=O)NO`, the MIC in assay [1] was greater than 25 mg/L; in assay [2], 3.1 mg/L (≈ 8.21 µM); in assay [3], greater than 25 mg/L; in assay [5], greater than 25 mg/L.
Take `C[C@@H](O)[C@H](NC(=O)c1ccc(C#Cc2ccc(CN3CCOCC3)cc2)cc1)C(=O)NO`: the MIC was determined as 125 mg/L (≈ 286 µM) in assay [1], 0.2 mg/L (≈ 0.457 µM) in assay [2], 1.3 mg/L (≈ 2.97 µM) in assay [3] and 1.6 mg/L (≈ 3.66 µM) in assay [5].
